Laboratory results published in ChEMBL document CHEMBL1145081, “Effects of the substitution of Phe4 in the opioid peptide [D-Ala8]dynorphin A-(1-11)NH2” (J Med Chem, 2003).

Tests used:
[1] = biological target: T1, Opioid receptors; mu/kappa/delta (Homo sapiens) (UniProt P41145+P41143+P35372); test: Selectivity for kappa/Mu/Delta receptors was determined 1/1.7/90; type: protein assay
[2] = biological target: Kappa-type opioid receptor (Rattus norvegicus) (UniProt P34975); test: Inhibition of Forskolin-Stimulated Adenylyl Cyclase in CHO cells expressing Opioid receptor kappa 1 at 10 uM relative to 100 nM Dyn A-(1-13)NH(2); type: functional, cell-based
Chain of Kappa-type opioid receptor (Rattus norvegicus) (P34975 whole entry): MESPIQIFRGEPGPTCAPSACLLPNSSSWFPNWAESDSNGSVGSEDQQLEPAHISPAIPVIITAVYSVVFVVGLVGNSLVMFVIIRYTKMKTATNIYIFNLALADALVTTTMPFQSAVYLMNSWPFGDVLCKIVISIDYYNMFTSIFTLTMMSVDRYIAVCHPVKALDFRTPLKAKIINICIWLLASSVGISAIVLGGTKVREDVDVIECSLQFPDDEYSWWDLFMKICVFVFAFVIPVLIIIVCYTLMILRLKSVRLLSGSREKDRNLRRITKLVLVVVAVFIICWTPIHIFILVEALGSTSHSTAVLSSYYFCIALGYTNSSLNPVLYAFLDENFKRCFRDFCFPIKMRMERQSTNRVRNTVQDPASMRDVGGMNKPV
Procedure, shortened: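 Same κ-CHO forskolin (50 μM, 40 min, 37°) cyclic AMP assay, with phosphodiesterase and peptidase inhibitors. Maximal percent inhibition by peptide at 10 μM, expressed relative to the inhibition given by 100 nM Dyn A-(1-13)NH2. Cyclic AMP counts corrected for recovery using a [14C]cyclic AMP tracer.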

[3] = biological target: T2, Delta-type opioid receptor (Mus musculus, UniProt P32300); test: Binding affinity towards mouse Opioid receptor delta 1 expressed in CHO cells of chinese hamster ovary was determined using [3H]-[…] as radioligand; type: cell-based
T2 sequence (P32300 whole entry): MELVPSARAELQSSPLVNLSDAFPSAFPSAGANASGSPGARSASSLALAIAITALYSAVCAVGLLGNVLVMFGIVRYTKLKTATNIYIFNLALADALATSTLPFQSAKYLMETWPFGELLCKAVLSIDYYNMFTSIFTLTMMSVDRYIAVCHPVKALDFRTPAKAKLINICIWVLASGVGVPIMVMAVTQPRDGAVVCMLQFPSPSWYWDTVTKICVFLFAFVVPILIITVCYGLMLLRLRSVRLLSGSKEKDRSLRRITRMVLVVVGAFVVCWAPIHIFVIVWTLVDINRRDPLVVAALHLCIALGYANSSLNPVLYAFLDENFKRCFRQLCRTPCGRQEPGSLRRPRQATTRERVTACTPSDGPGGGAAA
Procedure, shortened: (§1)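 Competition binding against [3H]DPDPE on cloned mouse δ-opioid receptors stably expressed in CHO cells. Nonspecific binding defined with 10 μM unlabeled DPDPE. Peptidase inhibitors present (10 μM bestatin, 30 μM captopril, 50 μM L-leucyl-L-leucine) plus 3 mM Mg2+. Mean ± SEM from at least three separate assays.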

[4] = biological target: T3, Kappa-type opioid receptor (Rattus norvegicus, UniProt P34975); test: Binding affinity towards rat Opioid receptor kappa 1 expressed in CHO cells of chinese hamster ovary was determined using [3H]diprenorphine as radioligand; type: cell-based
T3 sequence (P34975 whole entry): as the sequence (P34975 whole entry) above
Procedure, shortened: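 Cloned rat κ-opioid receptors stably expressed in CHO cells; affinity from competitive inhibition of [3H]diprenorphine binding. Nonspecific binding defined with 10 μM unlabeled Dyn A-(1-13)NH2. Assay buffer held 10 μM bestatin, 30 μM captopril, 50 μM L-leucyl-L-leucine and 3 mM Mg2+. Mean ± SEM, at least three separate assays.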

[5] = biological target: Mu-type opioid receptor (Rattus norvegicus, UniProt P33535); test: Binding affinity towards rat Opioid receptor mu 1 expressed in CHO cells of chinese hamster ovary was determined using [3H]DAMGO; type: cell-based
Chain of Mu-type opioid receptor (P33535 whole entry): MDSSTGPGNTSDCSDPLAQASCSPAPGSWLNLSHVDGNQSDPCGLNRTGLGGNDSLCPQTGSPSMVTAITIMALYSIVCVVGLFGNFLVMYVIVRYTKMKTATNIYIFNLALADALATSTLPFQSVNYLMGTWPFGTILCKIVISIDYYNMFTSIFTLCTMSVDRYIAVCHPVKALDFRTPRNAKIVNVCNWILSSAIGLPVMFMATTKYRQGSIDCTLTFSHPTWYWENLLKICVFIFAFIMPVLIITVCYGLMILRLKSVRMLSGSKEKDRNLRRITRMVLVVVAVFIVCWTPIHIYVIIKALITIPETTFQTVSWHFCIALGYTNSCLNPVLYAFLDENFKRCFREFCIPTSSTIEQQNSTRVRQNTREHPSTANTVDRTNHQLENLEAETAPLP
Procedure, shortened: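 [3H]DAMGO displacement on cloned rat μ-opioid receptors stably expressed in CHO cells. Nonspecific binding defined with 10 μM unlabeled DAMGO. Peptidase inhibitors (10 μM bestatin, 30 μM captopril, 50 μM L-leucyl-L-leucine) and 3 mM Mg2+ included. Mean ± SEM, at least three separate assays.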

[6] = biological target: T3, Kappa-type opioid receptor; test: Inhibition of Forskolin-Stimulated Adenylyl Cyclase in CHO cells expressing Opioid receptor kappa 1; type: functional, cell-based
Procedure, shortened: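 CHO cells stably expressing cloned rat κ-opioid receptors. Cultures incubated 40 min at 37° with 50 μM forskolin and varying peptide concentrations. Present: 50 μM RO20-1724 (phosphodiesterase inhibitor), plus 10 μM bestatin, 30 μM captopril and 50 μM L-leucyl-L-leucine. [3H]cyclic AMP counted, with [14C]cyclic AMP added for recovery correction. Mean ± SEM, generally n ≥ 3, some n = 2.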

[7] = biological target: T1, Opioid receptors; mu/kappa/delta (Homo sapiens); test: Selectivity for kappa/Mu/Delta receptors was determined; 1/14/>377; type: protein assay
[8] = biological target: T2, Delta-type opioid receptor; test: Binding affinity towards mouse Opioid receptor delta 1 expressed in CHO cells of chinese hamster ovary was determined using [3H][…] as radioligand; type: cell-based; procedure, shortened: as §1
[9] = biological target: T1, Opioid receptors; mu/kappa/delta (Homo sapiens); test: Selectivity for kappa/Mu/Delta receptors was determined; 1/44/765; type: protein assay

T1 sequence (P35372 whole entry, looked up): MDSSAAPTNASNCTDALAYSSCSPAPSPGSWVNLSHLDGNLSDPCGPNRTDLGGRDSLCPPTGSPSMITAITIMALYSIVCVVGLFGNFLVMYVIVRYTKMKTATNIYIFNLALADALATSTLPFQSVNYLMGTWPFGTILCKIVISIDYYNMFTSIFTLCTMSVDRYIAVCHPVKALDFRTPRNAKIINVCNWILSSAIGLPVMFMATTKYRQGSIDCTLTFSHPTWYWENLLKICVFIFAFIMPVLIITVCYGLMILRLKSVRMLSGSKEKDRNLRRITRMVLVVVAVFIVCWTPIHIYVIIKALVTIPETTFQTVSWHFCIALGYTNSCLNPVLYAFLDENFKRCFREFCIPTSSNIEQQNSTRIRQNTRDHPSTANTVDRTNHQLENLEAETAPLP
T1 sequence (P41143 whole entry, looked up): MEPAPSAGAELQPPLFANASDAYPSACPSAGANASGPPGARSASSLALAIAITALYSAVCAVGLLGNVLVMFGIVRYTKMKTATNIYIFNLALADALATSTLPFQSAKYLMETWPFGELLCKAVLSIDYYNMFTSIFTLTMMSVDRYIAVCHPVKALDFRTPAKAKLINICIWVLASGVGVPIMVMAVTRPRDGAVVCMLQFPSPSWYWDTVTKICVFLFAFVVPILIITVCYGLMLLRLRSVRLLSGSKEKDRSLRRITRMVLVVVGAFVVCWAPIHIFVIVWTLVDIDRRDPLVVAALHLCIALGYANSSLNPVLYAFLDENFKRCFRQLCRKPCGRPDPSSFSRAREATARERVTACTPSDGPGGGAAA
T1 sequence (P41145 whole entry, looked up): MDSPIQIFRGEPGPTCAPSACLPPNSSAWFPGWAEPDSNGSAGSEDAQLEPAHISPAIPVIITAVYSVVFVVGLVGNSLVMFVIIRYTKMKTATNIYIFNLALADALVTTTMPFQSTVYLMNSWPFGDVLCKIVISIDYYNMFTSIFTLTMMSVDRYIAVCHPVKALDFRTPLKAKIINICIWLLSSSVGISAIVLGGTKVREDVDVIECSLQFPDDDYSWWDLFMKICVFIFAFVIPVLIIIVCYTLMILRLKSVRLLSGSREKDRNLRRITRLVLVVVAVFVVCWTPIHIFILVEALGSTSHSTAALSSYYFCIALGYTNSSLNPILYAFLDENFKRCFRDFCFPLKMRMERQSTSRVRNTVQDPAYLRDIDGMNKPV

SMILES | Max response [2] | Ki ([3]; cho) | Ki [4] | Ki ([5]; cho) | EC50 ([6]; cho) | Ki [3] | Ki [5] | EC50 [6] | also measured
CC(C)C[C@H](NC(=O)[C@@H](Cc1ccccc1)N(C)C(=O)CNC(=O)CNC(=O)[C@@H](N)Cc1ccc(O)cc1)C(=O)N[C@@H](CCCN=C(N)N)C(=O)N[C@@H](CCCN=C(N)N)C(=O)N[C@H](C)C(=O)N[C@@H](CCCN=C(N)N)C(=O)N1CCC[C@H]1C(=O)N[C@@H](CCCCN)C(N)=O | 99% | – | – | – | – | – | – | – | Ki ratio [1]: kappa/mu/delta
CC(C)C[C@H](NC(=O)[C@@H](CCc1ccccc1)NC(=O)CNC(=O)CNC(=O)[C@@H](N)Cc1ccc(O)cc1)C(=O)N[C@@H](CCCN=C(N)N)C(=O)N[C@@H](CCCN=C(N)N)C(=O)N[C@H](C)C(=O)N[C@@H](CCCN=C(N)N)C(=O)N1CCC[C@H]1C(=O)N[C@@H](CCCCN)C(N)=O | 95% | 0.19 µM | 0.00066 µM | 0.0137 µM | 0.0052 µM | – | – | – | –
CC(C)C[C@H](NC(=O)[C@H](Cc1ccccc1)N(C)C(=O)CNC(=O)CNC(=O)[C@@H](N)Cc1ccc(O)cc1)C(=O)N[C@@H](CCCN=C(N)N)C(=O)N[C@@H](CCCN=C(N)N)C(=O)N[C@H](C)C(=O)N[C@@H](CCCN=C(N)N)C(=O)N1CCC[C@H]1C(=O)N[C@@H](CCCCN)C(N)=O | – | 0.0561 µM | – | 0.00103 µM | 0.00356 µM | – | – | – | Ki ([4]; cho): 0.00062 µM
CC(C)C[C@H](NC(=O)C1(NC(=O)CNC(=O)CNC(=O)[C@@H](N)Cc2ccc(O)cc2)Cc2ccccc2C1)C(=O)N[C@@H](CCCN=C(N)N)C(=O)N[C@@H](CCCN=C(N)N)C(=O)N[C@H](C)C(=O)N[C@@H](CCCN=C(N)N)C(=O)N1CCC[C@H]1C(=O)N[C@@H](CCCCN)C(N)=O | 39% | – | 0.0265 µM | – | – | > 10 µM | 0.364 µM | – | Ki ratio [7]: kappa/mu/delta
CC(C)C[C@H](NC(=O)[C@@H]1Cc2ccccc2CN1C(=O)CNC(=O)CNC(=O)[C@@H](N)Cc1ccc(O)cc1)C(=O)N[C@@H](CCCNC(=N)N)C(=O)N[C@@H](CCCNC(=N)N)C(=O)N[C@H](C)C(=O)N[C@@H](CCCNC(=N)N)C(=O)N1CCC[C@H]1C(=O)N[C@@H](CCCCN)C(N)=O | – | – | 0.00469 µM | – | – | 3.59 µM | 0.206 µM | 0.0294 µM | –
CC(C)C[C@H](NC(=O)[C@]1(NC(=O)CNC(=O)CNC(=O)[C@@H](N)Cc2ccc(O)cc2)CCc2ccccc2C1)C(=O)N[C@@H](CCCN=C(N)N)C(=O)N[C@@H](CCCN=C(N)N)C(=O)N[C@H](C)C(=O)N[C@@H](CCCN=C(N)N)C(=O)N1CCC[C@H]1C(=O)N[C@@H](CCCCN)C(N)=O | 74% | – | – | – | – | – | – | – | –
CC(C)C[C@H](NC(=O)[C@H](CCc1ccccc1)NC(=O)CNC(=O)CNC(=O)[C@@H](N)Cc1ccc(O)cc1)C(=O)N[C@@H](CCCN=C(N)N)C(=O)N[C@@H](CCCN=C(N)N)C(=O)N[C@H](C)C(=O)N[C@@H](CCCN=C(N)N)C(=O)N1CCC[C@H]1C(=O)N[C@@H](CCCCN)C(N)=O | 100% | – | 0.00173 µM | – | – | 5.57 µM | 0.047 µM | 0.0469 µM | –
CC(C)C[C@H](NC(=O)[C@]1(NC(=O)CNC(=O)CNC(=O)[C@@H](N)Cc2ccc(O)cc2)CCc2ccccc2C1)C(=O)N[C@@H](CCCNC(=N)N)C(=O)N[C@@H](CCCNC(=N)N)C(=O)N[C@H](C)C(=O)N[C@@H](CCCNC(=N)N)C(=O)N1CCC[C@H]1C(=O)N[C@@H](CCCCN)C(N)=O | – | – | 0.00954 µM | – | – | > 10 µM | 0.0883 µM | 0.573 µM | –
CC(C)C[C@H](NC(=O)[C@@H](Cc1ccccc1)NC(=O)CNC(=O)CNC(=O)[C@@H](N)Cc1ccc(O)cc1)C(=O)N[C@@H](CCCN=C(N)N)C(=O)N[C@@H](CCCN=C(N)N)C(=O)N[C@H](C)C(=O)N[C@@H](CCCN=C(N)N)C(=O)N1CCC[C@H]1C(=O)N[C@@H](CCCCN)C(N)=O | 100% | 0.00657 µM | – | 0.0042 µM | 0.00124 µM | – | – | – | Ki ([4]; cho): 0.00011 µM
CC(C)C[C@H](NC(=O)[C@@]1(NC(=O)CNC(=O)CNC(=O)[C@@H](N)Cc2ccc(O)cc2)CCc2ccccc2C1)C(=O)N[C@@H](CCCN=C(N)N)C(=O)N[C@@H](CCCN=C(N)N)C(=O)N[C@H](C)C(=O)N[C@@H](CCCN=C(N)N)C(=O)N1CCC[C@H]1C(=O)N[C@@H](CCCCN)C(N)=O | 96% | – | 0.00089 µM | – | – | > 10 µM | 0.0329 µM | 0.0724 µM | –
CC(C)C[C@H](NC(=O)[C@@](C)(Cc1ccccc1)NC(=O)CNC(=O)CNC(=O)[C@@H](N)Cc1ccc(O)cc1)C(=O)N[C@@H](CCCN=C(N)N)C(=O)N[C@@H](CCCN=C(N)N)C(=O)N[C@H](C)C(=O)N[C@@H](CCCN=C(N)N)C(=O)N1CCC[C@H]1C(=O)N[C@@H](CCCCN)C(N)=O | 100% | 0.157 µM | – | 0.00324 µM | 0.0365 µM | – | – | – | Ki ([4]; cho): 0.0032 µM
CC(C)C[C@H](NC(=O)[C@H](Cc1ccccc1)NC(=O)CNC(=O)CNC(=O)[C@@H](N)Cc1ccc(O)cc1)C(=O)N[C@@H](CCCN=C(N)N)C(=O)N[C@@H](CCCN=C(N)N)C(=O)N[C@H](C)C(=O)N[C@@H](CCCN=C(N)N)C(=O)N1CCC[C@H]1C(=O)N[C@@H](CCCCN)C(N)=O | 73% | – | 0.00891 µM | – | – | – | 0.123 µM | 0.515 µM | Ki [8]: > 10 µM
CC(C)C[C@H](NC(=O)[C@@H]1Cc2ccccc2CN1C(=O)CNC(=O)CNC(=O)[C@@H](N)Cc1ccc(O)cc1)C(=O)N[C@@H](CCCN=C(N)N)C(=O)N[C@@H](CCCN=C(N)N)C(=O)N[C@H](C)C(=O)N[C@@H](CCCN=C(N)N)C(=O)N1CCC[C@H]1C(=O)N[C@@H](CCCCN)C(N)=O | 91% | – | – | – | – | – | – | – | Ki ratio [9]: kappa/mu/delta
